1 compound from ChEMBL document CHEMBL6134796, “Development and Evaluation of Indole-Based Phospholipase D Inhibitors for Lung Cancer Immunotherapy” (J Med Chem, 2025) can be followed below.

The test system of data set [1] is A549. The experiment in a line: Inhibition of PLD1 L425A mutant (unknown origin) overexpressed in human A549 cells. The data set is classed as cell-based. A digest of the protocol: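 A549 cells transfected with wild-type PLD1, PLD1 mutants (L425A, F614A, F789A) or PLD2, then compound-treated. PLD activity measured as [3H]phosphatidylbutanol formed in the presence of 1-butanol after [3H]myristic acid labeling, expressed as % of total lipid cpm. At least three independent experiments.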

The subject of the next data set is HCT-116. The experiment in a line: Cytotoxicity against human HCT-116 cells assessed as inhibition of cell growth incubated for 48 hrs by WST-1 assay. Format: functional, cell-based. The following applies: HCT-116, 48 h. For orientation: Formazan colour is commonly taken as a measure of viable cells.
Data set [2] can be described thus: Cytotoxicity against human HCC15 cells assessed as inhibition of cell growth incubated for 48 hrs by WST-1 assay. Format: functional, cell-based. Conditions: HCC15, 48 h. A digest of the protocol: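 WST-1 viability assay. Cells seeded at 5 × 10^3 per well and incubated 24 h at 37 °C, then exposed to drug for 48 h. Absorbance read at 450 nm, in triplicate. IC50 taken as the concentration giving 50% growth inhibition versus control.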

In data set [3] the test system is A549. The experiment in a line: Inhibition of colony formation in human A549 cells incubated for 48 hrs by crystal violet staining based analysis. Format: functional, cell-based. In short, it runs like this:
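A549 cells seeded at 500 to 1,000 per well; compound added 48 h after seeding, then 48 h further incubation; medium changed every 3 days, kept 10 days total; fixed in 4% PFA 20 min, crystal violet 30 min; colonies counted by image analysis.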

In data set [4] the test system is A549. The experiment in a line: Inhibition of cell proliferation in human A549 cells assessed as reduction in Ki-67 expression. The data set is classed as functional, cell-based. In short, it runs like this: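 A549 cells immunostained for Ki67 with fluorescent secondary antibody; nuclei counterstained with 1 μM Hoechst 33342; confocal imaging; at least three independent experiments, mean ± SEM.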

In data set [5] the test system is A549. The experiment in a line: Induction of apoptosis in human A549 cells assessed as increase in caspase-3 activity measured up to 48 hrs in presence of gemcitabine […]. Format: functional, cell-based. In short, it runs like this: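 A549 cells given compound, gemcitabine, or both. Apoptosis assessed by PI staining, annexin V flow cytometry, cleaved PARP immunoblot, and caspase-3 activity. For caspase-3: drugs at 10 μM for 48 h, then 1 μM NucView 488 substrate for 30 min, with 1 μM Hoechst 33342, read by plate fluorescence.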

The nature of data set [6]: Metabolic stability in human liver microsomes assessed as parent compound remaining at 1 uM preincubated for 5 mins followed by NADPH regenerating system addition and measured after 30 mins by LC-MS/MS analysis. The data set is classed as ADME, Microsome. Conditions: time 35 min, read-out: Stability. A digest of the protocol: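 Human liver microsomes 0.5 mg/mL in 0.1 M phosphate buffer pH 7.4, compound 1 μM, preincubated 5 min at 37 °C; NADPH regenerating system added, 30 min at 37 °C; quenched with acetonitrile containing chlorpropamide internal standard, centrifuged; parent remaining by LC-MS/MS, MRM mode, C18 column with formic acid/acetonitrile gradient.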
In general terms: Microsomes from liver hold many membrane-bound enzymes, among them those of drug oxidation.

A short description of data set [7]: Toxicity in male C57BL/6 mouse assessed as effect on body weight at 10 mg/kg, po measured every other day for 3 weeks. Format: organism-based. Conditions: in vivo, 504 h.
In a further data set the test system is Mus musculus. The experiment in a line: In vivo inhibition of KRAS activation in male C57BL/6 mouse allografted with mouse Lewis lung carcinoma cell line assessed as decrease in RAS level at 10 mg/kg, po. The data set is classed as functional, organism-based.
The target of data set [8] is T1, Phospholipase D1 (Mus musculus) (UniProt Q9Z280).
T1 sequence (whole entry): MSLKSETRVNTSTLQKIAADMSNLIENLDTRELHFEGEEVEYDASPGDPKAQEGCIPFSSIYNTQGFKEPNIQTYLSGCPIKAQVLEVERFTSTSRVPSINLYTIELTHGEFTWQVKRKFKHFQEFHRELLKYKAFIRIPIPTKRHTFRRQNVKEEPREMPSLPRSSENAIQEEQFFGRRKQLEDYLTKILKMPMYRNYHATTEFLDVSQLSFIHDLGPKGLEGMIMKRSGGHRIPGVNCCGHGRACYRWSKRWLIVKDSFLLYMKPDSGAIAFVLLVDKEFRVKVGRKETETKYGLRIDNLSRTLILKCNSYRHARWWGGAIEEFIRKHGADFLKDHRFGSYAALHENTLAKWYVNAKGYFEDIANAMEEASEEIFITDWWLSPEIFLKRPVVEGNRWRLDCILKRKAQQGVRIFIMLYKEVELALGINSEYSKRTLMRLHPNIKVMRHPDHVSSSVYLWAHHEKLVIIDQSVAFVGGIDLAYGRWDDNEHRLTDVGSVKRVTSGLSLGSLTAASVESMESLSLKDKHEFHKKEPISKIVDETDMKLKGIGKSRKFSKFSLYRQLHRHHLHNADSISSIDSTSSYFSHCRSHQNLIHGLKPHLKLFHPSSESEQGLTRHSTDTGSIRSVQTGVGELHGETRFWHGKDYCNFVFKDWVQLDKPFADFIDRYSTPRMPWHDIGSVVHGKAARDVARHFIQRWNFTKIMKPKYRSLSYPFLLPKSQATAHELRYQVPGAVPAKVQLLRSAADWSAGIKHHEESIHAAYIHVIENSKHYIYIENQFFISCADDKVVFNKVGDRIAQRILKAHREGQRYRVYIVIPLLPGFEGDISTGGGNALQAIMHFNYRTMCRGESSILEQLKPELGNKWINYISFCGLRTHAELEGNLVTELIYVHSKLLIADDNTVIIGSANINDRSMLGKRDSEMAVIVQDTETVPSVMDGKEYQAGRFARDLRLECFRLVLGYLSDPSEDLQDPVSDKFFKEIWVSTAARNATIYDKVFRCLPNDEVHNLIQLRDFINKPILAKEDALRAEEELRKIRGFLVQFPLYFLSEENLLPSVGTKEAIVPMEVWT
The data set is described as follows: In vivo inhibition of PLD1 in male C57BL/6 mouse allografted with mouse Lewis lung carcinoma cell line assessed as increase in CD4+ cell population at 10 mg/kg, po by immunofluorescence analysis. Format: functional, organism-based. A digest of the protocol: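 Same LLC syngeneic C57BL/6 model, 10 mg/kg PO every other day for 3 weeks. Tumor tissues were stained by immunofluorescence for CD80+ and CD163+ cells, CD8+ T cells, and CD4+/IL-17+ and Treg populations. Nuclei were counterstained with 1 μM Hoechst 33342 and imaged by confocal microscopy.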

The source made the active and inactive calls. The rule behind the calls is not given here.

For orientation: IC50 means the concentration that inhibits the measured activity by half. With `O=C(CCc1c[nH]c2ccccc12)Nc1cc(C(F)(F)F)cc(C(F)(F)F)c1`, the inhibition entry (in the data set on A549 [1]; with A549 [3]; in the data set on A549 [4]; in the data set on Mus musculus; in data set [8]) was “Active” in each case. The values for the IC50 (with HCT-116; in data set [2]) were 29 µM and 21.4 µM, respectively. Further, in the data set with A549 [5], the outcome was Active. In [6], the remaining at 0.5 h, 1 µM was 57.3%. In addition, the Activity entry in data set [7] is recorded as “Non-toxic”.
